As usually defined, the IC50 is the concentration at which inhibition is half-maximal. In general, MIC refers to the lowest concentration found to suppress growth. The low end stands for a more susceptible organism, the high end for a less susceptible organism.

5 compounds from ChEMBL document CHEMBL2384958, “Potential of lichen secondary metabolites against Plasmodium liver stage parasites with FAS-II as the potential target” (J Nat Prod, 2013) can be followed below.

Structures are written as SMILES. ≈ marks a conversion by molar mass, not a printed value. Calls of active or inactive are those of the source. The rule behind the calls is not given here.

For one series, the system named is Plasmodium. The series can be described thus: Antiplasmodial activity against blood stage of Plasmodium. Type of series: functional. A digest of the protocol: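 P. falciparum K1 (chloroquine/pyrimethamine-resistant) culture with 3H-hypoxanthine incorporation read-out, run in duplicate. Assay medium held 15 μM hypoxanthine, parasitemia 0.4%, and compounds were incubated 48 h before 3H-hypoxanthine was added.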

The test system of series [1] is Plasmodium berghei. The series can be described thus: microbe, parasite or virus in culture. The settings on record: ANKA, HepG2.
The test system of series [2] is Plasmodium berghei. In words: microbe, parasite or virus in culture. The following applies: Huh-7.
Series [3] is filed under the species Danio rerio. In words: Hepatotoxicity in zebrafish larva expressing fabp10a:DsRed2 assessed as change in liver size at 3.6 to 60.2 uM measured at 6 days postfertilization by fluorescence microscopic analysis relative to control. Type of series: toxicity, organism-based. The settings on record: in vivo, 144 h. A digest of the protocol: (§1)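 Transgenic fabp10a:DsRed2 zebrafish were raised at 28.5 °C on a 14 h light/10 h dark cycle. Larvae were sorted at 3 dpf for liver fluorescence and exposed to compounds at 10 per well, with 1% DMSO controls. General and heart toxicity were checked at 4 dpf, dosing went up to the maximum-tolerated concentration, and five liver phenotypes were scored at 6 dpf by fluorescence microscopy.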

The species entered for series [4] is Danio rerio. The series can be described thus: Hepatotoxicity in zebrafish larva expressing fabp10a:DsRed2 assessed as reduction in liver size at 60.2 uM measured at 6 days postfertilization by fluorescence microscopic analysis. Type of series: toxicity, organism-based. The following applies: in vivo, 144 h. The method in brief:
as §1

The species entered for series [5] is Danio rerio. In words: Toxicity in zebrafish larva measured at 4 days postfertilization. In kind it is organism-based. The following applies: in vivo, 96 h. A digest of the protocol: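 Transgenic fabp10a:DsRed2 larvae raised at 28.5 °C (14 h light/10 h dark), sorted for liver fluorescence at 3 dpf and exposed to compounds, 10 larvae per well; general and heart toxicity checked at 4 dpf to set maximum-tolerated concentration.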

For another series, the system named is Escherichia coli. The series can be described thus: Antibacterial activity against Escherichia coli ATCC 8739. In kind it is functional, organism-based. The following applies: ATCC 8739, ATCC 8739. A digest of the protocol:
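E. coli ATCC 8739 whole cells tested in triplicate by a previously reported method. Compounds were fully solubilized beforehand, with brief agitation or sonication used for DMSO solutions at high test concentrations (>120 μM).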

Series [6] has as its target T1, Enoyl-[acyl-carrier-protein] reductase [NADH] FabI (Escherichia coli K-12, UniProt P0AEK4).
T1 sequence (P0AEK4 whole entry): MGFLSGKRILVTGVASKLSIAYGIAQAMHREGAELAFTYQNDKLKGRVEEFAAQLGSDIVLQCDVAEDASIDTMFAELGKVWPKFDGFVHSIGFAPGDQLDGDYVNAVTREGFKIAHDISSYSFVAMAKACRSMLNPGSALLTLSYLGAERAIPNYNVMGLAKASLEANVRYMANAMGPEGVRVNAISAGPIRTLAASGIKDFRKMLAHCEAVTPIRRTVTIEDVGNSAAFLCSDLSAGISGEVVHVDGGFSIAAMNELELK
In words: Inhibition of Escherichia coli FabI using 2-dodecenoyl-CoA as substrate at pH 8.

A short description of series [7]: Inhibition of Staphylococcus aureus FabI using dodecenoyl ACP at pH 7.8.
Series [8] can be described thus: Inhibition of Plasmodium falciparum FabZ using crotonoyl-CoA as substrate preincubated for 10 mins prior to substrate addition.
A short description of series [9]: Inhibition of Plasmodium falciparum FabG using acetoacetyl-CoA as substrate.
A short description of series [10]: Inhibition of Plasmodium falciparum FabI using crotonoyl-CoA as substrate preincubated for 10 mins prior to substrate addition.
The next series relates to Plasmodium falciparum. In words: Antiplasmodial activity against blood stage of chloroquine and pyrimethamine-resistant Plasmodium falciparum K1 after 48 hrs by [3H]-hypoxanthine incorporation assay. Type of series: functional, organism-based. The method in brief:
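0.4% parasitemia in assay medium with 15 μM hypoxanthine; compounds incubated 48 h before 3H-hypoxanthine added; run in duplicate.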

For series [11], the system named is Plasmodium berghei. The series can be described thus: Antiplasmodial activity against liver stage of Plasmodium berghei ANKA expressing GFP infected in human Huh7.5 cells assessed as decrease in size at 10 uM after 48 hrs by immunofluorescence analysis. In kind it is functional, organism-based. The following applies: Huh-7. The method in brief:
(§2)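 HuH7.5 cells (50 000/well, chambered slides) were infected with 33 000 freshly dissected P. berghei GFP sporozoites and incubated 48 h with compound or 0.1% DMSO. Cells were fixed in 10% neutral buffered formalin and stained with mouse anti-Plasmodium HSP70 (FITC) plus Hoechst. Parasite size was imaged by fluorescence microscopy with a 40× objective.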

In series [12] the test system is Plasmodium berghei. The series can be described thus: Antiplasmodial activity against liver stage of Plasmodium berghei ANKA expressing GFP infected in human Huh7.5 cells assessed as reduction in PB18S gene expression after 48 hrs by qRT-PCR analysis. In kind it is functional, organism-based. The following applies: Huh-7, 48 h. A digest of the protocol:
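HuH7.5 cells infected with freshly dissected P. berghei GFP sporozoites (30 000 per 60 000 cells); 48 h culture with compounds (10 to 100 μM) at 37 °C, media changed every 24 h. Total RNA extracted, DNase treated; PB18S expression normalized to DMSO controls; IC50 estimated; atovaquone positive control.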
For orientation: Quantitative PCR measures a nucleic acid by following its amplification.

Series [13] can be described thus: Cytotoxicity against human Huh7.5 cells after 24 hrs by Cell-titerGlo luminescence assay. Type of series: cell-based. The settings on record: Huh-7, 24 h. The method in brief: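 HuH7.5 human hepatoma cells (30 000/well) in advanced DMEM complete medium were exposed to compounds for 24 h, or to 0.1% DMSO as reference. Viability was read by CellTiter-Glo luminescence.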

The next series deals with KB. In words: Cytotoxicity against human KB cells after 72 hrs by Alamar Blue assay. In kind it is functional, cell-based. (In general: Resazurin is reduced to fluorescent resorufin, in cell work by metabolically active cells.)
Series [14] deals with Mycobacterium tuberculosis. The series can be described thus: Antimycobacterial activity against Mycobacterium tuberculosis ATCC 27294. In kind it is functional.
The species named for series [15] is Danio rerio. In words: Hepatotoxicity in zebrafish larva expressing fabp10a:DsRed2 assessed as enlargement of liver at 15.5 uM measured at 6 days postfertilization by fluorescence microscopic analysis. The following applies: in vivo, 144 h. Type of series: toxicity, organism-based. The method in brief: as §1
A further series has as its system Staphylococcus aureus. The series can be described thus: Antibacterial activity against Staphylococcus aureus ATCC 6538. Type of series: functional. The method in brief:
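S. aureus ATCC 6538 whole cells tested in triplicate by a previously reported method. Compounds were fully solubilized beforehand, with brief agitation or sonication for high test concentrations (>120 μM) in DMSO.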

The species entered for series [16] is Danio rerio. In words: Hepatotoxicity in zebrafish larva expressing fabp10a:DsRed2 assessed as change in liver size at 0.3 uM measured at 6 days postfertilization by fluorescence microscopic analysis. The following applies: in vivo, 144 h. Type of series: toxicity, organism-based. A digest of the protocol:
as §1

Series [17] is described as follows: Inhibition of Mycobacterium tuberculosis FabI using 2-dodecenoyl-CoA as substrate at pH 6.8.
The subject of series [18] is Plasmodium berghei. The series can be described thus: Antiplasmodial activity against liver stage of Plasmodium berghei ANKA expressing GFP infected in human Huh7.5 cells assessed as decrease in size at 1 uM after 48 hrs by immunofluorescence analysis. Type of series: functional, organism-based. The following applies: Huh-7. The method in brief: as §2

With `COc1cc(NC(C)CCCN)c2ncccc2c1` (centres undefined) [PRIMAQUINE], the concentration for half-maximal inhibition (IC50) was 1.4 µM in the series with Plasmodium, 7.5 µM in the series with Plasmodium berghei [1] and 7.5 µM with Plasmodium berghei [2].

Turning to `COc1cc(C)c(C(=O)Oc2cc(C)c(C(=O)O)c(O)c2)c(O)c1` [EVERNIC ACID], the Activity entry was “>= 40%” in the series listed under Danio rerio [3] and “Toxic” in the series listed under Danio rerio [4]. The compound also came in with an MTD in the series listed under Danio rerio [5] of 60.2 µM. The half-maximal inhibitory concentration (IC50) in the series on Escherichia coli is above 64 µM; in series [6], 90 µM; in [7], 170 µM; in [8], 10.7 µM; in series [9], above 200 µM; in [10], 36.1 µM. Besides, the half-inhibitory concentration (IC50) in the series with Plasmodium falciparum was 142 µM; in the series with Plasmodium berghei [12] it was 77.3 µM; in series [13], above 100 µM; with KB, 190 µM. In addition, the result with Plasmodium berghei [11] was inactive.

Regarding `COc1cc(C(=O)O)c2c(c1C)OC(=O)c1c(C)cc(O)c(C=O)c1O2` [PSOROMIC ACID], the Activity result in the series listed under Danio rerio [3] is “>= 40%”. This compound also gave an MTD in the series filed under Danio rerio [5] of 3.6 µM. The IC50 was above 64 µM in the series on Escherichia coli; above 200 µM in [6]; above 200 µM in series [7]; 35.2 µM in series [8]; 183 µM in series [9]; 71.4 µM in [10]. In addition, the concentration for half-maximal inhibition (IC50) in the series on Plasmodium falciparum is 29.2 µM; with Plasmodium berghei [12], 31.6 µM; in [13] it was above 100 µM; with KB it was 31.6 µM. In addition, in series [14], the lowest concentration to inhibit growth (MIC) was 123 µM (≈ 44 µg/mL). Further, the result with Plasmodium berghei [11] was inactive.

With `COC(=O)/C(=C1/OC(=O)C(c2ccccc2)=C1O)c1ccccc1` [VULPINIC ACID], the Activity entry was “>= 40%” in the series listed under Danio rerio [3] and “Toxic” in the series listed under Danio rerio [15]. The MTD in the series filed under Danio rerio [5] was found to be 15.5 µM. Further, the half-inhibitory concentration (IC50) is above 64 µM in the series with Escherichia coli; 84 µM in [6]; 90 µM in series [7]; 20.5 µM in series [8]; above 200 µM in [9]; above 140 µM in series [10]. The half-inhibitory concentration (IC50) in the series on Plasmodium falciparum is 48.5 µM; with Plasmodium berghei [12], 10.2 µM; in series [13] it was above 100 µM. Further, the minimal inhibitory concentration (MIC) against Staphylococcus aureus stood at 32 µM (≈ 10.3 µg/mL). In addition, the outcome with Plasmodium berghei [11] was Active.

Regarding `CC(=O)C1=C(O)C=C2Oc3c(C(C)=O)c(O)c(C)c(O)c3[C@@]2(C)C1=O` [(+)-USNIC ACID], in the series listed under Danio rerio [16], the Activity entry is given as “Non-toxic”. In the series filed under Danio rerio [5], this compound gave an MTD of 0.3 µM. For the same compound, the IC50 was above 64 µM in the series on Escherichia coli; 47 µM in [6]; 190 µM in series [7]; 190 µM in [17]; above 200 µM in series [8]; above 200 µM in series [9]. In addition, the IC50 in [10] is above 200 µM; in the series with Plasmodium berghei [12], 2.3 µM; in [13], above 100 µM. This compound also came in with an MIC in [14] of 15.1 µM (≈ 5.2 µg/mL). The outcome with Plasmodium berghei [18] and in the series on Plasmodium berghei [11] was Active.
